Data as given in ChEMBL document CHEMBL4406895, “Discovery of amide-bridged pyrrolo[2,3-d]pyrimidines as tumor targeted classical antifolates with selective uptake by folate receptor α and inhibition of de novo purine nucleotide biosynthesis” (Bioorg Med Chem, 2019).
Values belong to the compound of their own block, whether it stands above or below them. Calls of active or inactive are those of the source. The rule behind the calls is not given here.

Columns and labels:
[1] = Antiproliferative activity in Chinese hamster R2 cells deficient in RFC, PCFT, and FRalpha assessed as reduction in cell growth after 96 hrs by Cell-Titer Blue assay; format: cell-based; details: Cricetulus griseus, R2, 96 h
Method in brief: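 CHO sublines were transfected lines kept with 1 mg/ml G418 (R2 is the transporter-null parent). Cells were exposed to 0–1000 nM drug for 96 h at 37 °C, 5% CO2, in folate-free RPMI with 10% dFBS and 25 nM leucovorin. CellTiter-Blue fluorescence read at ex 560/em 590 nm. IC50 is 50% loss of growth from dose–response curves, mean ± SE of 3–10 experiments.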

[2] = Binding affinity to human FRalpha/RFC/PCFT expressed in KB cells assessed as antiproliferative activity measured as reduction in cell growth after 96 hrs by Cell-Titer Blue assay; format: cell-based
Method in brief: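 RT16 cells were precultured 72 h in folate-free RPMI with 10% dFBS; KB cells were maintained in folate-free RPMI with 10% FBS. Drug at 0–1000 nM for 96 h at 37 °C, 5% CO2, with 2 nM leucovorin. Parallel wells had 200 nM folic acid to block FR uptake. CellTiter-Blue fluorescence (ex 560/em 590 nm). IC50 from dose–response, mean ± SE of 3–10 experiments.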

KB [3] = experiment: Antiproliferative activity against human KB cells at 0.1 to 10000 nM after 96 hrs in presence of 60 uM adenosine by Cell-Titer blue assay; format: functional, cell-based
Method in brief: (§1)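 KB cells grown in folate-, nucleoside- and glycine-free RPMI 1640 with 10% dialyzed FBS, L-glutamine, antibiotics and 2 nM leucovorin across a drug concentration range. Protectants: thymidine 10 μM, glycine 130 μM, adenosine 60 μM or AICA 320 μM. Parallel incubations had no additions. Viable cells read by CellTiter-Blue fluorescence. At least triplicate experiments.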

KB [4] = experiment: Antiproliferative activity against human KB cells at 0.1 to 10000 nM after 96 hrs in presence of 10 uM thymidine by Cell-Titer blue assay; format: functional, cell-based; method in brief: as §1
KB [5] = experiment: Antiproliferative activity against human KB cells at 0.1 to 10000 nM after 96 hrs in presence of 130 uM glycine by Cell-Titer blue assay; format: functional, cell-based; method in brief: as §1
[6] = molecular target: T1, Trifunctional purine biosynthetic protein adenosine-3 (Homo sapiens) (UniProt P22102); experiment: Inhibition of GAFTase in human KB cells assessed as inhibition of [14C(U)glycine incorporation into [14C]formyl GAR preincubated for 30 mins followed by [14C](U)glycine addition and measured after 16 hrs; format: cell-based
T1 sequence (whole entry): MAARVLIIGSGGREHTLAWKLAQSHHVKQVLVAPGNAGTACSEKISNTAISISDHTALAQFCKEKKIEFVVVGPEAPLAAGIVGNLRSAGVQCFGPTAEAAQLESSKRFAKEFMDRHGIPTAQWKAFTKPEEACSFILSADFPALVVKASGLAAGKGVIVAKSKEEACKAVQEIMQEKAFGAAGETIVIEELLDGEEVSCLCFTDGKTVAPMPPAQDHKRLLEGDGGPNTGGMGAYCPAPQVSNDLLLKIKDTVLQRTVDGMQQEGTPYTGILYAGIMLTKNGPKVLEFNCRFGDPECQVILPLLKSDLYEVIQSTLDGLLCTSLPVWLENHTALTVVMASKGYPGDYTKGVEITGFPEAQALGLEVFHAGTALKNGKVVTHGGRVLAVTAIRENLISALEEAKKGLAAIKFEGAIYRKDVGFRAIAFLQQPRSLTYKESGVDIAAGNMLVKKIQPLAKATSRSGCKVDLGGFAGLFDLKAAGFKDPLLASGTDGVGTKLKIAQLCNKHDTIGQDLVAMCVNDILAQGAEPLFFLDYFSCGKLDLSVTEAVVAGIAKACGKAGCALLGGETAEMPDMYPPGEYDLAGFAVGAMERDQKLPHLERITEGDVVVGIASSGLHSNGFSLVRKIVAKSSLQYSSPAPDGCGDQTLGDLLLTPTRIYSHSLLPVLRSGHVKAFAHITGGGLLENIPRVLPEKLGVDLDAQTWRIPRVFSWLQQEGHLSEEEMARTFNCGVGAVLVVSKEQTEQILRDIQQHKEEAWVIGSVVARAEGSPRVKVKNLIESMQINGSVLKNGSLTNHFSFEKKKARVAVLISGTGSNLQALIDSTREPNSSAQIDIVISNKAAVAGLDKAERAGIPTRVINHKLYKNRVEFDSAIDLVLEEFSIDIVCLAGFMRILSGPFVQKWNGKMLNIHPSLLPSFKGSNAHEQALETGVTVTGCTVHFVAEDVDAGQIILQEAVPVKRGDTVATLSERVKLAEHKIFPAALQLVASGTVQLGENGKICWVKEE
Method in brief: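 KB cells adhered 24 h, then were washed and given drug (concentration range; DMSO controls) for 1 h in folate- and glutamine-depleted medium with 2 nM leucovorin. Azaserine 4 µM final was added for 30 min, then L-glutamine 2 mM and [14C(U)]glycine (0.1 mCi/L) for 16 h. TCA extracts yielded pmol [14C]formyl GAR/mg protein. IC50 relative to untreated controls, triplicates.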

KB [7] = experiment: Antiproliferative activity against human KB cells up to 1 uM after 96 hrs in presence of 320 uM AICA by Cell-Titer blue assay; format: functional, cell-based; method in brief: as §1

- inhibition [6]: Active
SMILES: CN(Cc1cc2c(=O)[nH]c(N)nc2[nH]1)C(=O)c1ccc(C(=O)N[C@@H](CCC(=O)O)C(=O)O)s1
- IC50 [1]: > 1000 nM
- IC50 [2]: 4.23 nM
- Activity (KB [3]): inactive
- Activity (KB [4]): Active
- Activity (KB [5]): Active

SMILES: CN(Cc1cc2c(=O)[nH]c(N)nc2[nH]1)S(=O)(=O)c1ccc(C(=O)N[C@@H](CCC(=O)O)C(=O)O)cc1
- IC50 [1]: > 1000 nM
- IC50 [2]: 669 nM

SMILES: CN(Cc1cc2c(=O)[nH]c(N)nc2[nH]1)C(=O)c1csc(C(=O)N[C@@H](CCC(=O)O)C(=O)O)c1
- IC50 [1]: > 1000 nM
- IC50 [2]: > 1000 nM

SMILES: Nc1nc2[nH]c(CCCc3ccc(C(=O)N[C@@H](CCC(=O)O)C(=O)O)cc3)cc2c(=O)[nH]1
- Activity (KB [3]): inactive
- Activity (KB [4]): Active
- Activity (KB [5]): Active
- Activity (KB [7]): inactive

- inhibition [6]: Active
SMILES: CN(Cc1cc2c(=O)[nH]c(N)nc2[nH]1)C(=O)c1ccc(C(=O)N[C@@H](CCC(=O)O)C(=O)O)cc1
- IC50 [1]: > 1000 nM
- IC50 [2]: 1.4 nM
- Activity (KB [3]): inactive
- Activity (KB [4]): Active
- Activity (KB [5]): Active

SMILES: CN(Cc1cc2c(=O)[nH]c(N)nc2[nH]1)C(=O)c1cc(C(=O)N[C@@H](CCC(=O)O)C(=O)O)cs1
- IC50 [1]: > 1000 nM
- IC50 [2]: 69.8 nM

SMILES: Nc1nc2[nH]c(CCCc3ccc(C(=O)N[C@@H](CCC(=O)O)C(=O)O)s3)cc2c(=O)[nH]1
- Activity (KB [3]): inactive
- Activity (KB [4]): Active
- Activity (KB [5]): Active
- Activity (KB [7]): inactive

SMILES: CN(Cc1cc2c(=O)[nH]c(N)nc2[nH]1)C(=O)c1cccc(C(=O)N[C@@H](CCC(=O)O)C(=O)O)c1
- IC50 [1]: > 1000 nM
- IC50 [2]: 6.36 nM
